Assay results published in PubChem BioAssay.
The source made the active and inactive calls.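 How the source made its calls, unless noted: active means viability loss from added drug above about 55%, and viability with drug at most 40%, in both replicates (limit read from the data, passing the limit was not always enough); inconclusive means both conditions met in only one replicate; inactive means neither replicate meets both conditions.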

Experiments:
[1] = reducers of endogenous Her2 protein level, primary screen, SKBR3 breast tumor cells, AlphaScreen, ATP viability (AID 461;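 active means Her2 level under about 52% in both replicate screens, with viability over 70% of control, limit read from the data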;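 on Her2 level: lower value means less Her2 protein in the cells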;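 on viability: percent of carrier control wells set as 100% viability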); settings: 18-24 h, measured here: SKBR3 viability, ATP luminescence, at 10 µM
[2] = target: Receptor tyrosine-protein kinase erbB-2 (Homo sapiens) (UniProt P04626); assay: as above; settings: 18-24 h, at 10 µM, stronger effect = lower value
Chain of Receptor tyrosine-protein kinase erbB-2 (Homo sapiens) (P04626 whole entry, looked up): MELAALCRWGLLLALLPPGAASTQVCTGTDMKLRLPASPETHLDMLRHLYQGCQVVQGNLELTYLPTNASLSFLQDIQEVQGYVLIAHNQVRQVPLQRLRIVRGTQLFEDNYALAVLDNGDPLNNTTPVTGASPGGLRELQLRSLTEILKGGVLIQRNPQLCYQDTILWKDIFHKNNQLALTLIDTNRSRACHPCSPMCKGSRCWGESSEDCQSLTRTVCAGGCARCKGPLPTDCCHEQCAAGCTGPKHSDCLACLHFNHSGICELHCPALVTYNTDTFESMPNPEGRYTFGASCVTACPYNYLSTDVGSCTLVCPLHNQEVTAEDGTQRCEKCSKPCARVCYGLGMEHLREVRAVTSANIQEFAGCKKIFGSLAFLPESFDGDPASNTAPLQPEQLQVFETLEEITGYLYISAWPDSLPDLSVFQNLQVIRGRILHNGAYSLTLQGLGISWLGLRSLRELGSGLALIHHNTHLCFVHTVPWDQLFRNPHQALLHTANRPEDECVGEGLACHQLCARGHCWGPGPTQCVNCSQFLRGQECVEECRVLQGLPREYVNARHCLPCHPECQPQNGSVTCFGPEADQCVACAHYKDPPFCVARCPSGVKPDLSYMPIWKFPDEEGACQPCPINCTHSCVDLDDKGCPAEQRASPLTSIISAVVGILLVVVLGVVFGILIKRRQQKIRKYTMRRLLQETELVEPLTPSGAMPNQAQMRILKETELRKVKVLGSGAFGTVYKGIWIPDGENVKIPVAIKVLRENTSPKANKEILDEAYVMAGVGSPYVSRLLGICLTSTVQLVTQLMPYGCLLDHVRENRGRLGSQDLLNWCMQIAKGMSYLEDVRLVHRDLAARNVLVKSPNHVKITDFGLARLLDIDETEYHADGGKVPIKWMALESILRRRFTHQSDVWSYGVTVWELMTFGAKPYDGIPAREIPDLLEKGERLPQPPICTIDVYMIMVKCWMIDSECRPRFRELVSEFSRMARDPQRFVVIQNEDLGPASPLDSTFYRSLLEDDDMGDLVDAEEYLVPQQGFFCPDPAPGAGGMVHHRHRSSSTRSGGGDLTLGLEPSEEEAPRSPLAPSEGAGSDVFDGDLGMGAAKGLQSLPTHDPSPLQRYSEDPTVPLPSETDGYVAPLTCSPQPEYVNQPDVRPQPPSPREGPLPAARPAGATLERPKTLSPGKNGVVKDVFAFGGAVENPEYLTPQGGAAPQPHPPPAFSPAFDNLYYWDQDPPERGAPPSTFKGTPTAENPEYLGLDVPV

[3] = SK-BR-3 cell growth inhibitors, pilot screen, 24 h, human (AID 572;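 active means viability at or below 10% of carrier control in both of two separate runs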;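 further: compound exposure lasted between 18 and 24 h rather than exactly 24 h; 100% = carrier-treated control wells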); settings: SK-BR-3 viability, CellTiter-Glo luminescence, at 10 µM, stronger effect = lower value
[4] = HUVEC growth inhibition – cell-based, human, primary screen (AID 575;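 active means viability at or below 30% in both replicate assays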;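 further: 100% = median of untreated cell wells with 0.1% DMSO on each plate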); settings: HUVEC proliferation, CellTiter-Glo luminescence, 72 h; at 10 µM; stronger effect = lower value
How it was run: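 Test system – primary HUVEC, no more than 12 passages · Dosing – one dose, 10 µM final, 0.1% DMSO · Times – 72 h treatment at 37 °C · Measured by – ATP-based CellTiter-Glo luminescent read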

[5] = growth inhibitors of H69AR lung tumor, primary screen, human, duplicate replicates (AID 580;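 active means viability at or under a set limit in both replicates, limit being median viability minus 3 SD, cut at about 48% in these data, passing the limit was not always enough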;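 further: 100% = mean luminescence of untreated wells and 0% = no signal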); settings: H69AR lung tumor cells viability, ATP luminescence, 72 h; at 10 µM; stronger effect = lower value
[6] = reversal of MRP1-mediated doxorubicin resistance, pilot screen, H69AR cells, doxorubicin co-treatment (AID 601); settings: CellTiter-Glo, 72 h, at 10 µM; for differential viability (reversal): stronger effect = higher value
[7] = 384-well plate pilot, post-Golgi transport modulator project, inhibition of yeast transport mutant growth (AID 636; in the data active means inhibition above about 31%); settings: absorbance 615 nm, about 18 h, stronger effect = higher value
[8] = growth suppression of yeast trafficking mutant, preliminary HTS, modulators of trafficking downstream of Golgi apparatus project, 1536-format plate, OD 615 nm (AID 637; in the data active means inhibition above about 30%); settings: yeast transport mutant growth, absorbance 615 nm, 18 h; stronger effect = higher value
[9] = H69AR cells + 2 uM doxorubicin, measured here: viability with 2 uM doxorubicin, stronger effect = lower value
[10] = H69AR cells, compound alone cytotoxicity

C/C(N)=C(/C#N)C(=O)COC(=O)COc1ccc(Cl)cc1
viability [1]: 93%
Her2 level [2]: 100% (inactive)
viability [3]: 93% (inactive)
viability [4]: 98% (inactive)
viability [5]: 91.9% (inactive)
differential viability (reversal) ([6]; H69AR cells + 2 uM doxorubicin): -5.87% (inactive)
viability [6, 9]: 97.7%
viability [6, 10]: 91.9%
inhibition [7]: -7.07% (inactive)
inhibition [8]: -5.08% (inactive)

CCOC(=O)c1ccccc1NC(=O)COC(=O)C1=COCCO1
viability [1]: 98.5%
Her2 level [2]: 92% (inactive)
viability [3]: 98.5% (inactive)
viability [4]: 96.7% (inactive)
viability [5]: 88.7% (inactive)
differential viability (reversal) ([6]; H69AR cells + 2 uM doxorubicin): -13.3% (inactive)
viability [6, 9]: 102%
viability [6, 10]: 88.7%
inhibition [7]: -5.81% (inactive)
inhibition [8]: 3% (inactive)

O=C(c1ccc2c(c1)[nH]c(=S)n1c3ccccc3nc21)N1CCN(c2ncccn2)CC1
viability [1]: 100%
Her2 level [2]: 82% (inactive)
viability [3]: 100% (inactive)
viability [4]: 88.7% (inactive)
viability [5]: 96.3% (inactive)
differential viability (reversal) ([6]; H69AR cells + 2 uM doxorubicin): 5.5% (inactive)
viability [6, 9]: 90.8%
viability [6, 10]: 96.3%
inhibition [7]: -3.95% (inactive)
inhibition [8]: 3.67% (inactive)

O=c1ccc2cc3c([nH]c4ccc(Br)cc43)oc-2c1O
viability [1]: 146%
Her2 level [2]: 87% (inactive)
viability [3]: 146% (inactive)
viability [4]: 91.7% (inactive)
viability [5]: 78.3% (inactive)
differential viability (reversal) ([6]; H69AR cells + 2 uM doxorubicin): -3.78% (inactive)
viability [6, 9]: 82.1%
viability [6, 10]: 78.3%
inhibition [7]: -4.16% (inactive)
inhibition [8]: -3.81% (inactive)

CCC(=O)N1CCc2cc(S(=O)(=O)CCC(=O)Nc3ccc(C)c(F)c3)ccc21
viability [1]: 100%
Her2 level [2]: 98.5% (inactive)
viability [3]: 100% (inactive)
viability [4]: 91.6% (inactive)
viability [5]: 83.3% (inactive)
differential viability (reversal) ([6]; H69AR cells + 2 uM doxorubicin): 2.27% (inactive)
viability [6, 9]: 81.1%
viability [6, 10]: 83.3%
inhibition [7]: -4% (inactive)
inhibition [8]: 1.8% (inactive)

O=C(CCCn1ncn2c(cc3occc32)c1=O)N1CCc2ccccc2C1
viability [1]: 126%
Her2 level [2]: 90.5% (inactive)
viability [3]: 126% (inactive)
viability [4]: 83.8% (inactive)
viability [5]: 84.7% (inactive)
differential viability (reversal) ([6]; H69AR cells + 2 uM doxorubicin): -5.79% (inactive)
viability [6, 9]: 90.5%
viability [6, 10]: 84.7%
inhibition [7]: -4.21% (inactive)
inhibition [8]: -6.73% (inactive)

O=S(=O)(NCCCCCNS(=O)(=O)c1ccccc1)c1ccccc1
viability [1]: 92.5%
Her2 level [2]: 90.5% (inactive)
viability [3]: 92.5% (inactive)
viability [4]: 112% (inactive)
viability [5]: 93.2% (inactive)
differential viability (reversal) ([6]; H69AR cells + 2 uM doxorubicin): -13.4% (inactive)
viability [6, 9]: 107%
viability [6, 10]: 93.2%
inhibition [7]: -4% (inactive)
inhibition [8]: -3.39% (inactive)

Cc1ccc(C)c(NC(=O)CC(NCCCN2CCOCC2)C(=O)O)c1 (stereo not given)
viability [1]: 94%
Her2 level [2]: 93.5% (inactive)
viability [3]: 94% (inactive)
viability [4]: 106% (inactive)
viability [5]: 88.3% (inactive)
differential viability (reversal) ([6]; H69AR cells + 2 uM doxorubicin): -8.47% (inactive)
viability [6, 9]: 96.8%
viability [6, 10]: 88.3%
inhibition [7]: -0.78% (inactive)
inhibition [8]: 9.51% (inactive)

CCCN(CCC)S(=O)(=O)c1ccc(NS(C)(=O)=O)cc1
viability [1]: 110%
Her2 level [2]: 124% (inactive)
viability [3]: 110% (inactive)
viability [4]: 98.2% (inactive)
viability [5]: 105% (inactive)
differential viability (reversal) ([6]; H69AR cells + 2 uM doxorubicin): 6.41% (inactive)
viability [6, 9]: 99%
viability [6, 10]: 105%
inhibition [7]: -1.18% (inactive)
inhibition [8]: -5.83% (inactive)

c1ccc(-c2nn3c(Cn4nnc5ccccc54)nnc3s2)nc1
viability [1]: 102%
Her2 level [2]: 114% (inactive)
viability [3]: 102% (inactive)
viability [4]: 75.6% (inactive)
viability [5]: 101% (inactive)
differential viability (reversal) ([6]; H69AR cells + 2 uM doxorubicin): 9.54% (inactive)
viability [6, 9]: 91.5%
viability [6, 10]: 101%
inhibition [7]: -2.89% (inactive)
inhibition [8]: -2.67% (inactive)

COc1ccc(C)cc1-n1nnnc1SCC(=O)Nc1cc(C)on1
viability [1]: 95%
Her2 level [2]: 85% (inactive)
viability [3]: 95% (inactive)
viability [4]: 78.6% (inactive)
viability [5]: 90.6% (inactive)
differential viability (reversal) ([6]; H69AR cells + 2 uM doxorubicin): 4.68% (inactive)
viability [6, 9]: 85.9%
viability [6, 10]: 90.6%
inhibition [7]: -2.6% (inactive)
inhibition [8]: -0.63% (inactive)

COc1ccc(OC)c(NC(=O)CSc2ncccc2C(=O)O)c1
viability [1]: 104%
Her2 level [2]: 98% (inactive)
viability [3]: 104% (inactive)
viability [4]: 100% (inactive)
viability [5]: 104% (inactive)
differential viability (reversal) ([6]; H69AR cells + 2 uM doxorubicin): 7.42% (inactive)
viability [6, 9]: 96.4%
viability [6, 10]: 104%
inhibition [7]: -3.29% (inactive)
inhibition [8]: -3.45% (inactive)

CN(C#N)c1nc(N2CCOCC2)nc(N2CCOCC2)n1
viability [1]: 111%
Her2 level [2]: 120% (inactive)
viability [3]: 111% (inactive)
viability [4]: 81.7% (inactive)
viability [5]: 92.8% (inactive)
differential viability (reversal) ([6]; H69AR cells + 2 uM doxorubicin): 3.22% (inactive)
viability [6, 9]: 89.5%
viability [6, 10]: 92.8%
inhibition [7]: -1.22% (inactive)
inhibition [8]: 6.35% (inactive)

CC(=O)Nc1ccc(Cl)cc1C(=O)O
viability [1]: 96.5%
Her2 level [2]: 97.5% (inactive)
viability [3]: 96.5% (inactive)
viability [4]: 85.8% (inactive)
viability [5]: 106% (inactive)
differential viability (reversal) ([6]; H69AR cells + 2 uM doxorubicin): 10.4% (inactive)
viability [6, 9]: 95.3%
viability [6, 10]: 106%
inhibition [7]: -5.87% (inactive)
inhibition [8]: -1.29% (inactive)

CCN(CC)CCN1C(=O)C(=O)/C(=C(/O)c2c(C)[nH]c(C(=O)OC)c2C)C1c1ccccc1OC (stereo not given)
viability [1]: 104%
Her2 level [2]: 117% (inactive)
viability [3]: 104% (inactive)
viability [4]: 84.6% (inactive)
viability [5]: 68.3% (inactive)
differential viability (reversal) ([6]; H69AR cells + 2 uM doxorubicin): -21.3% (inactive)
viability [6, 9]: 89.5%
viability [6, 10]: 68.3%
inhibition [7]: -0.26% (inactive)
inhibition [8]: -4.5% (inactive)
